Sampled rows, rich in hits. Any-hit rate of the full collection: about 2.6%.
STEP block – inhibitors of human striatal-enriched phosphatase STEP. actives 0.25% (n = 360,000). recombinant STEP, OMFP fluorogenic substrate, fluorescence. inhibition, % at 20 µM. P54829;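 active = inhibition at 20 µM, scaled per plate between control wells, above about 37%, limit read from the data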;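 also: 0% = DMSO with enzyme and substrate and 100% = substrate only without enzyme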
Target sequence (P54829 whole entry, looked up): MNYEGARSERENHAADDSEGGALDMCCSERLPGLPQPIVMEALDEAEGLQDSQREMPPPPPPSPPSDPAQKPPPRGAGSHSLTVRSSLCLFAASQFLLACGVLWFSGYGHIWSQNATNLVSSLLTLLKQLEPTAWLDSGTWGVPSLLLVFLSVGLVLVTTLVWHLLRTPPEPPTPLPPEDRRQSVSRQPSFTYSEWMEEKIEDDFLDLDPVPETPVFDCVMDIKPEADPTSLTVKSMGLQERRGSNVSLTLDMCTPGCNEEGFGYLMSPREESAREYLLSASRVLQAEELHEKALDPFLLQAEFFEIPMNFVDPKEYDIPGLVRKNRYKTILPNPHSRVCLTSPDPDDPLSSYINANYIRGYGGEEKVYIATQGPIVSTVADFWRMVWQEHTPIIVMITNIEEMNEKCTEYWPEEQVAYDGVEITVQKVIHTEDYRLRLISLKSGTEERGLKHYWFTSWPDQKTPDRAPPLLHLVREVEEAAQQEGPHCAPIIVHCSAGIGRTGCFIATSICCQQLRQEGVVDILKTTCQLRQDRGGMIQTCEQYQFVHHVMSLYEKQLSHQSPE
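Material: STEP (striatal-enriched tyrosine phosphatase) enzyme, cell-free | Medium: 50 mM Bis-Tris pH 6.0 with 2.5 mM DTT and 0.005% Tween 20 | Read-out: Percent inhibition scaled to no-enzyme and uninhibited-enzyme controls, plate-pattern corrected | Signal: Fluorescence read at 480 nm ex / 540 nm em | Times: 20 min reaction, room temperature, in the dark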
Scp1 inh – Scp-1 (human) phosphatase inhibition; inhibition, % at 20 µM; Recombinant Scp1, phosphopeptide, malachite green phosphate absorbance; Q9GZU7; AID 493091; actives 0.88% (n = 340,000);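 active = inhibition above about 50% at 20 µM, limit read from the data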;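 also: plate controls were DMSO wells with enzyme for no effect and wells lacking enzyme for full effect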
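Material: truncated SCP-1 phosphatase (76-261aa) / Buffer or medium: 50 mM Tris acetate pH 5.5, 0.005% Tween-20, 10 mM MgCl2 / Compound dosing: one concentration, 20 µM, with 1.0% DMSO / Incubation: 45 min room-temperature reaction, 5 min colour, 30 min stabiliser / Detection: colorimetric free-phosphate detection, absorbance 630 nm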
LMPTP inh – LMPTP (human) inhibition. actives 0.22% (n = 360,000). inhibition, % at 20 µM. recombinant LMPTP-A, OMFP fluorogenic substrate, fluorescence intensity. P24666;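 active = compounds that cut the enzyme signal by at least half of the control window in the single-dose screen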;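 also: plate controls were DMSO wells with enzyme plus substrate for no effect and substrate without enzyme for full effect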
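Test system – LMPTP-A enzyme · Amount – LMPTP-A at 0.625 nM final in the reaction · Buffer or medium – Bis-Tris pH 6.0, DTT, detergent · Reagent – OMFP 400 µM · Doses – single 20 µM dose · Schedule – reaction 50 min, room temperature, dark · Detection – fluorescence intensity of OMFP turnover product · Evaluation – percent inhibition versus substrate-only and uninhibited controls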
NadD inh – NadD (S. aureus) enzyme inhibition. inhibition, % at 20 µM. purified NadD enzyme, colorimetric absorbance read-out. actives 0.78% (n = 360,000). AID 602399; in the data active = inhibition above about 26%
rCAG binder – r(CAG) repeat RNA binding. TO-PRO-1 dye displacement fluorescence. inhibition, % at 3 µM. actives 1.3% (n = 370,000);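 active = inhibition above the plate cutoff, the mean of all test compounds on that plate plus 3 SD, cut at about 35% in these data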;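 also: 0% = DMSO alone and 100% = 100 µM mitoxantrone as full dye displacement; higher means more dye released from RNA so lower well fluorescence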
Scp-1 conf – confirmation of human Scp-1 phosphatase inhibitors. shares compounds with Scp1 inh. recombinant SCP-1 catalytic domain, phosphate release, malachite green absorbance. inhibition, % at 20 µM. actives 61% (n = 2,500);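 also: plate controls were DMSO with enzyme for no effect and buffer wells lacking enzyme for full effect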
MG interference – colorimetric interference in Scp-1 counter-screen | Colorimetric interference counterscreen, malachite green absorbance 630 nm | 2,500 tested, under 10 active | shares compounds with Scp1 inh | apparent inhibition (interference), % at 20 µM;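 also: compounds added after enzyme reaction finished so only phosphate colour detection is probed; plate controls were DMSO wells with completed Scp-1 reaction for no effect and substrate wells lacking enzyme for full effect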
Scp1 DSF – binds human Scp-1, shifting its melting temperature | shares compounds with Scp1 inh | Recombinant SCP1, Sypro Orange thermal shift Tm | thermal shift relative to vanadate control, % at 40 µM | actives 25% (n = 1,500) | AID 540329;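 active = substances whose mean melting-temperature shift, as a percentage of the reference inhibitor's shift, reaches about 5.3%, limit read from the data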;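 also: 0% = Tm of DMSO wells and 100% = Tm with sodium orthovanadate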
* hit, by the source's call.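 The calls were made as follows, unless noted: active = inhibition of at least 30% at 20 µM; inactive = the rest.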

Screening CCOC(=O)c1[nH]c2ccc(C)cc2c1NC(=O)CN1CCCCC1 returned STEP block 0, Scp1 inh 37, LMPTP inh -1, NadD inh 4 and rCAG binder -2.
`CCOC(=O)CSc1nc(C)c(C(=O)OCC)s1` gave STEP block -5, Scp1 inh -1, LMPTP inh -1, NadD inh -1 and rCAG binder -8.
`CCOC(=O)c1cnc2nc(NCc3ccc(OC)c(OC)c3)[nH]n2c1=O` gave STEP block 23, Scp1 inh 54*, LMPTP inh 11, NadD inh -5, rCAG binder 2, Scp-1 conf 31*, MG interference -8 and Scp1 DSF 1.
Screening N#Cc1ccc(NC(=O)CSc2nc3[nH]c(=O)cc(O)c3s2)cc1 returned STEP block 0, Scp1 inh -8, LMPTP inh -1, NadD inh -2 and rCAG binder 26.
Screening O=C(COc1ncnc2ccccc12)Nc1cc([N+](=O)[O-])ccc1Cl returned STEP block 2, Scp1 inh 1, LMPTP inh -1, NadD inh -6 and rCAG binder 0.
`O=C(CSc1nc2ccccc2c(=O)n1-c1ccccc1)NC(=O)CN1CCCC1=O` gave STEP block 20, Scp1 inh 58*, LMPTP inh 4, NadD inh 8, rCAG binder 1, Scp-1 conf 39*, MG interference -10 and Scp1 DSF -14.
O=C1CSc2ccc(C(=O)N3CCCC(C(=O)N4CCCC4)C3)cc2N1 (stereo not drawn) was read as rCAG binder 2.
CN(O)/C=C1\C(=O)Nc2ccccc21 was read as STEP block 1, Scp1 inh 65*, LMPTP inh 0, NadD inh 5, rCAG binder 1, Scp-1 conf 0 and MG interference -7.
C=CCNc1nc(C(=O)OCC(=O)Nc2ccc(S(N)(=O)=O)cc2)cs1 was read as STEP block 3, Scp1 inh 58*, LMPTP inh 13, NadD inh 13, rCAG binder 20, Scp-1 conf 65*, MG interference -10 and Scp1 DSF -2.
`Cc1cc(C(=O)Nc2cccc(/C=C/C(=O)O)c2)c(C)o1` gave STEP block -1, Scp1 inh -2, LMPTP inh -1, NadD inh 1 and rCAG binder 5.
For O=C(Nc1cccc(Cl)c1)OC1CCC12CCC(c1ccccc1)CC2 (stereo not drawn) the results were rCAG binder 0.
Screening CSCCC(NS(=O)(=O)c1ccc2c(c1)oc(=O)n2C)C(=O)NC1CCC(C)CC1 (stereo not drawn) returned STEP block 0, Scp1 inh -22, LMPTP inh -1, NadD inh -3, rCAG binder 0, Scp-1 conf 4 and MG interference -6.
Screening CCOc1cc(/C=N/NC(=O)CSc2nnc(C)s2)ccc1OCc1ccccc1Cl returned STEP block 0, Scp1 inh 78*, LMPTP inh 1, NadD inh -3, rCAG binder 7, Scp-1 conf 37*, MG interference -20 and Scp1 DSF -7.
For Cc1ccc(-c2nc3ccc(C(=O)O)cc3nc2-c2ccc(C)cc2)cc1 the results were STEP block 1, Scp1 inh 61*, LMPTP inh 0, NadD inh 10, rCAG binder 3, Scp-1 conf 27 and MG interference -9.
Screening CN1[C@H](Cc2ccccc2)COc2cc(N3CCCC3)ccc2S1(=O)=O returned rCAG binder 7.
Nc1c(C(=O)OCC(=O)Nc2cccc([N+](=O)[O-])c2)[nH]c(=O)[nH]c1=O was read as STEP block 9, Scp1 inh 67*, LMPTP inh 33, NadD inh 6, Scp-1 conf 65*, MG interference -1 and Scp1 DSF 6.1*.

Bioassay records (PubChem)
